In ChEMBL document CHEMBL1127092, “Crystal and molecular structure and in vitro antiproliferative and antitumor activity of two organotin (IV) carbohydrate compounds” (J Med Chem, 1993):

Key:
Format in all cases: functional, cell-based, Mus musculus
L1210 = assay: Antitumor activity against L1210 cell line determined by reduction of the [3H]thymidine incorporation after a 24-h incubation period
In short: (§1)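 Mouse ascites tumor cells harvested 7 days after i.p. transplantation, washed, preincubated 4 h at 2.10^5 cells/mL in RPMI 1640 with 10% FCS and 1 mM glutamine under 5% CO2. Cells then exposed to compounds (ethanol stocks diluted in medium) for 24 h at 37°C. [3H]TdR (0.5 μCi) was added […] and cells were harvested 8 h later. Values are means of two experiments, each in 4-fold.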

MOPC 315 = assay: Antitumor activity against MOPC315 cell line determined by reduction of the [3H]thymidine incorporation after a 24-h incubation period; in short: as §1
P815 = assay: Antitumor activity against P815 cell line determined by reduction of the [3H]thymidine incorporation after a 24-h incubation period; in short: as §1

Row | IC50 (L1210) | IC50 (MOPC 315) | IC50 (P815) | Substance
1 | > 5000 nM | > 5000 nM | > 5000 nM | 5-(2,2-Dimethyl-[1,3]dioxolan-4-yl)-2,2-dimethyl-6-[(triphenylstannanyl)-methyl]-tetrahydro-furo[2,3-d][1,3]dioxol-6-ol
2 | 760 nM | 670 nM | 540 nM | 5-(2,2-Dimethyl-[1,3]dioxolan-4-yl)-2,2-dimethyl-6-triphenylstannanyl-tetrahydro-furo[2,3-d][1,3]dioxol-6-ol
3 | 180 nM | 200 nM | 130 nM | TRIPHENYLTIN CHLORIDE
